High-throughput results: PubChem, Sanford-Burnham Center for Chemical Genomics
CXCR6 block = CXCR6 receptor inhibitors, primary screen, cell-based, beta-arrestin, luminescence, CHO-K1 PathHunter, 1536-well. C-X-C chemokine receptor type 6 (Homo sapiens), O00574. actives 0.36% (n = 360,000). AID 602244, 2012. inhibition, % at 20 µM; in the data active means inhibition above about 34%, passing the limit was not always enough;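 further: antagonist mode with CXCL16 agonist at 10 nM final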
EBI2 block = EBI2 receptor antagonists, beta-arrestin recruitment, primary screen, cell-based, luminescence, 7a,25-OHC stimulation, uHTS. G-protein coupled receptor 183 (Homo sapiens), P32249. 7a,25-OHC stimulated. inhibition, % at 5 µM. actives 0.81% (n = 360,000); in the data active means inhibition above about 38%;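 further: enzyme fragment complementation signal reports receptor beta-arrestin coupling in cells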
APJ antag = antagonists of human apelin receptor APJ, primary screen, CHO-K1 cells, beta-arrestin complementation, luminescence | P35414 | inhibition, % at 20 µM | actives 0.32% (n = 330,000) | AID 2521, 2010;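 active means inhibition above about 40% at 20 µM, limit read from the data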;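 further: cells challenged with 10 nM apelin-13 agonist together with compound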
Target sequence (P35414 whole entry, looked up): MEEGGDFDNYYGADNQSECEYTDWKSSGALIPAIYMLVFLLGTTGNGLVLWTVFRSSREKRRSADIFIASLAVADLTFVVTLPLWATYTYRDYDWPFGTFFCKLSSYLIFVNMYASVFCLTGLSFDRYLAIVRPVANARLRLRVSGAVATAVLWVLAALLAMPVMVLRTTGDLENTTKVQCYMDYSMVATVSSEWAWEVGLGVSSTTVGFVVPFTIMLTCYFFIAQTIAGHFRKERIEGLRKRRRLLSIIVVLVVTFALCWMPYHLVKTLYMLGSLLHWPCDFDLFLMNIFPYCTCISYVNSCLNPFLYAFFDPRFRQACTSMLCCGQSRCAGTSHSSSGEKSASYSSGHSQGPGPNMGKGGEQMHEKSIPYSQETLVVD
CCR6 antag = CCR6 receptor antagonists, primary screen, cell-based, CHO-K1, luminescence, beta-arrestin, uHTS; C-C chemokine receptor type 6 (Homo sapiens), P51684; CHO-K1 CCR6 PathHunter beta-arrestin, CCL20-stimulated; inhibition, % at 20 µM; actives 0.49% (n = 340,000); AID 493098, 2011;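 active means compounds whose inhibition of the agonist-driven luminescence signal at 20 µM reaches about 50%, limit read from the data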;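 further: cells stimulated with CCL20 at 14 nM final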
APJ ag = agonists of human apelin receptor APJ, primary screen, CHO-K1 cells, PathHunter beta-arrestin, luminescence; P35414; 0% DMSO wells, 100% apelin; activation, % at 20 µM; actives 0.11% (n = 330,000);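 active means activation more than six SD over the plate average, tested at 20 µM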
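system = engineered CHO-K1 APJ arrestin reporter cells | input = 1000 cells per well | timing = overnight seeding, 90 min compound at 25 °C, 1 h detection | measured by = enzyme-fragment complementation luminescence | read-out = beta-arrestin recruitment to APJ as agonist activity, luminescent signal | control set = negative DMSO alone, positive Apelin-13 at 10 nM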
EBI2 conf = EBI2 antagonist hit retest, beta-arrestin, confirmation, cell-based, single concentration, luminescence, 7a,25-OHC stimulation; shares compounds with EBI2 block; 7a,25-OHC antagonism; inhibition, % at 5 µM; actives 29% (n = 2,400); AID 651997, 2013;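 active means inhibition of at least 50%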
EBI2 ag = EBI2 agonist activity of antagonist hits, confirmation, counter-screen for EBI2 antagonist project, cell-based, single concentration, agonist mode, luminescence. shares compounds with EBI2 block. EBI2-expressing cells, 60 min; 0% vehicle, 100% 7α,25-dihydroxycholesterol control. activation, % at 5 µM. 2,400 tested, under 10 active. AID 652000, 2013;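 active means activation of at least 50%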
bGal cs = E. coli beta-galactosidase enzyme inhibition, confirmation, counter-screen for EBI2 antagonist project, biochemical, luminescence, single concentration; shares compounds with EBI2 block; purified beta-galactosidase, luminescent Galacton Star, 15 min; inhibition, % at 5 µM; actives 1% (n = 2,400);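 active means replicate-average signal at least 3 plate SD below neutral wells, shown as high inhibition, flagging enzyme-inhibiting false positives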;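 further: higher means stronger loss of beta-gal luminescence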
Each line names hits and unclear results; the compound was inactive in the other large screens (follow-up assays come after a bar, where shown). The list is not random: actives were taken first. Their share in the collection is about 1.5%.

Cc1cc(C)c(C(=O)COC(=O)c2cccc(S(=O)(=O)N3CCOCC3)c2)cc1C	none (no result: APJ antag, CCR6 antag, APJ ag)
Clc1cccc(Cl)c1/C=C/c1nc2ccccc2[nH]1	none
O=C(/C=C/c1ccc(Cl)cc1)N1CCN(Cc2ccccc2)CC1	EBI2 block 97 | EBI2 conf 89 | EBI2 ag inactive | bGal cs inactive
CC(C)c1ccc(C(C)NCCS(=O)(=O)c2ccc(Cl)cc2)cc1 (stereo not given)	EBI2 block 72.3 | EBI2 conf inactive | EBI2 ag inactive | bGal cs inactive
Cc1cc2c(cc1C)-n1nnnc1C(N1CCN(c3ccccc3F)CC1)C(=O)N2 (stereo not given)	none (no result: CXCR6 block, APJ antag, CCR6 antag, APJ ag)
CC(NC(=O)/C=C/c1ccc(Br)cc1)c1ccc(Cl)cc1 (stereo not given)	EBI2 block 54 | EBI2 conf inactive | EBI2 ag inactive | bGal cs inactive
Cc1ccc(-n2nnnc2-c2cnc3ccc(Cl)cc3c2-c2ccccc2)cc1	none
O=C(CN1CCN(S(=O)(=O)c2ccc(Br)cc2)CC1)N/N=C/c1ccc(Br)s1	EBI2 block 65.0 | EBI2 conf inactive | EBI2 ag inactive | bGal cs inactive
O=C(O/N=C\c1ccc(N2CCCCC2)c([N+](=O)[O-])c1)c1ccc(Cl)cc1Cl	EBI2 block 51 | EBI2 conf inactive | EBI2 ag inactive | bGal cs inactive
O=C(Nc1ccn(CCCNCC2CCCO2)c(=O)n1)OCc1ccccc1 (stereo not given)	none (no result: APJ antag, APJ ag)
COc1ccc(C(=O)N/N=C/c2sc(N3CCOCC3)nc2-c2ccccc2)cc1OC	none
CN(C)CCNC(=O)c1cccc(-c2cc(NC=O)c3ncc(-c4cccc(C(F)(F)F)c4)n3c2)c1	none (no result: APJ antag, CCR6 antag, APJ ag)
COc1cccc(OCc2nnc(SCC(=O)N3c4ccccc4Sc4ccc(Cl)cc43)o2)c1	EBI2 block 53 | EBI2 conf inactive | EBI2 ag inactive | bGal cs inactive
O=C(/C=C/c1ccccc1)N1CCC(c2ccccc2)C1 (stereo not given)	EBI2 block 64.2 | EBI2 conf inactive | EBI2 ag inactive | bGal cs inactive
O=C1c2ccccc2C(c2nnnn2-c2ccc3c(c2)OCCO3)N1CCCN1CCOCC1 (stereo not given)	none (no result: APJ antag, CCR6 antag, APJ ag)
COC(=O)[C@]12CCCCC=C1N(Cc1cccc3ccccc13)C(=O)[C@H](CC(=O)NCCCCc1ccccc1)C2	EBI2 block 47 (no result: APJ antag, CCR6 antag, APJ ag) | EBI2 conf inactive | EBI2 ag inactive | bGal cs inactive
CCn1c(=S)[nH]c2c(=O)n(C)c(=O)n(C)c21	none (no result: APJ antag, APJ ag)
Cc1cnc(-c2nc3ccccc3n2C(C(=O)Nc2c(C)cccc2C)C2CC2)cn1 (stereo not given)	none (no result: CXCR6 block, APJ antag, CCR6 antag, APJ ag)
NNC(=S)Nc1ccc(S(=O)(=O)N2CCOCC2)cc1	none
O=C(c1cc2ccccc2o1)N1CCN(S(=O)(=O)c2c(F)cccc2F)CC1	EBI2 block 63.3 | EBI2 conf inactive | EBI2 ag inactive | bGal cs inactive
CCN1CCN(C(=O)/C=C/c2ccc(OC)c(OC)c2)CC1	none
Nc1c(Cl)ncnc1N/N=C/c1ccc2ccccc2n1	CXCR6 block 53, EBI2 block 62, CCR6 antag 84 (no result: APJ antag, APJ ag) | EBI2 conf 84 | EBI2 ag inactive | bGal cs inactive
O=C1CC2(CCN(C(=O)COc3ccccc3)CC2)Oc2ccccc21	EBI2 block 45.6 | EBI2 conf inactive | EBI2 ag inactive | bGal cs inactive
